Source: ChEMBL document CHEMBL1143029, “Heme oxygenase inhibition by 2-oxy-substituted 1-(1H-imidazol-1-yl)-4-phenylbutanes: effect of halogen substitution in the phenyl ring” (Bioorg Med Chem, 2007)

How the values were obtained:
Heme oxygenase 2 = target: T1, Heme oxygenase 2 (Rattus norvegicus, UniProt P23711); assay: Inhibition of Sprague-Dawley rat brain microsome HO2
T1 sequence (P23711 whole entry): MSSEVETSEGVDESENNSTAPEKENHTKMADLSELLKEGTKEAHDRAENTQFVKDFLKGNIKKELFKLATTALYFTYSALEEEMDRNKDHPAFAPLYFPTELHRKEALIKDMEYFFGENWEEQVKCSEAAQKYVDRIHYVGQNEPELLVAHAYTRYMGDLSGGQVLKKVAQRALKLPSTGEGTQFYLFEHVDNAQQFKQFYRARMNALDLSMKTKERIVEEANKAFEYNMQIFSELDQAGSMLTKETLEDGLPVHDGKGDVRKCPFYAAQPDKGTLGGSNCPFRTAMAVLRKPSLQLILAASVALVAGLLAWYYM

Rattus norvegicus = organism: Rattus norvegicus; assay: Selectivity index, ratio of IC50 for Sprague-Dawley rat brain HO2 to IC50 for Sprague-Dawley rat spleen HO1; type: tissue-based
Summary of the method: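 Ratio of IC50(HO-2) to IC50(HO-1). HO-2 comes from Sprague-Dawley rat brain microsomes and HO-1 from spleen microsomes. Both were assayed identically: methemalbumin substrate, 10 min inhibitor pre-incubation at 37 °C, 15 min reaction with 1 mM NADPH, and CO measured by GC. Each IC50 was derived from sigmoidal dose–response fits of percent-control activity.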

Heme oxygenase 1 = target: T2, Heme oxygenase 1 (Rattus norvegicus, UniProt P06762); assay: Inhibition of Sprague-Dawley rat spleen microsome HO1; type: microsomes
T2 sequence (P06762 whole entry): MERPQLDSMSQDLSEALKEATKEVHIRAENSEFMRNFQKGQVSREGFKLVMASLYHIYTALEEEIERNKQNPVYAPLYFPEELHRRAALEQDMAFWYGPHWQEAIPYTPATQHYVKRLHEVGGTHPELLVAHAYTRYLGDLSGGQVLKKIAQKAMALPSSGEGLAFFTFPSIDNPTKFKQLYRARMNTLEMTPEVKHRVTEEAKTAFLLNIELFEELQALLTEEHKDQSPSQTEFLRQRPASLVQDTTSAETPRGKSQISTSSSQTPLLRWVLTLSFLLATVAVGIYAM

[1] = target: T3, Heme oxygenase 1 (Rattus norvegicus) (UniProt P06762); assay: Inhibition of Sprague-Dawley rat spleen microsome HO1 at 0.1 uM relative to control; type: microsomes
T3 sequence (whole entry): T2 sequence (P06762 whole entry)
Summary of the method: (§1)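 Spleen (HO-1) or brain (HO-2) microsomes from Sprague-Dawley rats, at 1 mg/mL protein in 100 mM phosphate buffer pH 7.4 with methemalbumin (heme–albumin) as substrate. Inhibitor hydrochloride pre-incubated 10 min at 37 °C, then 1 mM NADPH added for 15 min at 37 °C. Stopped by freezing on dry ice. CO formed measured by gas chromatography; activity given as percent of no-inhibitor control.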

[2] = target: T3, Heme oxygenase 1 (Rattus norvegicus); assay: Inhibition of Sprague-Dawley rat spleen microsome HO1 at 0.01 uM relative to control; type: microsomes
[3] = target: T4, Heme oxygenase 2 (Rattus norvegicus) (UniProt P23711); assay: Inhibition of Sprague-Dawley rat brain microsome HO2 at 0.1 uM relative to control; summary of the method: as §1
T4 sequence (whole entry): T1 sequence (P23711 whole entry)

[4] = target: T4, Heme oxygenase 2 (Rattus norvegicus); assay: Inhibition of Sprague-Dawley rat brain microsome HO2 at 100 uM relative to control; summary of the method: as §1
[5] = target: T3, Heme oxygenase 1 (Rattus norvegicus); conditions: Sprague-Dawley, Spleen, Microsome, 100 uM

| IC50 (Heme oxygenase 2) | IC50 (Heme oxygenase 1) | inhibition [4] | Compound | Ratio IC50 (Rattus norvegicus) | further results |
| --- | --- | --- | --- | --- | --- |
| > 100 µM | – | – | Brc1ccc(CCC2(Cn3ccnc3)OCCO2)cc1 | > 52.6 | – |
| > 100 µM | 3.7 µM | – | Ic1ccc(CCC2(Cn3ccnc3)OCCO2)cc1 | > 27 | – |
| – | – | – | OC(CCc1ccc(Br)cc1)Cn1ccnc1 (stereo not given) | – | inhibition [1]: 55%; inhibition [2]: 8% |
| > 100 µM | – | – | c1ccc(CCC2(Cn3ccnc3)OCCO2)cc1 | – | – |
| – | – | 60% | O=C(CCc1ccc(I)cc1)Cn1ccnc1 | 16.4 | inhibition [1]: 44%; inhibition [3]: 10%; inhibition [5]: 80% |
| 1.8 µM | – | – | OC(CCc1ccc(I)cc1)Cn1ccnc1 (stereo not given) | – | – |
| – | 6.2 µM | – | OC(CCc1ccccc1)Cn1ccnc1 (stereo not given) | 2.6 | – |
| 9.5 µM | – | 60% | O=C(CCc1ccc(Br)cc1)Cn1ccnc1 | – | – |
| 1.9 µM | – | 60% | O=C(CCc1ccc(F)cc1)Cn1ccnc1 | 1.4 | inhibition [3]: 10%; inhibition [5]: 80% |
| – | – | 90% | OC(CCc1ccc(Cl)cc1)Cn1ccnc1 (stereo not given) | 8 | – |
| – | – | 60% | O=C(CCc1ccccc1)Cn1ccnc1 | – | inhibition [5]: 80% |
| > 100 µM | 3.8 µM | – | Fc1ccc(CCC2(Cn3ccnc3)OCCO2)cc1 | > 26.3 | – |

| Compound | IC50 (Heme oxygenase 2) | IC50 (Heme oxygenase 1) | inhibition [4] | Ratio IC50 (Rattus norvegicus) | further results |
| --- | --- | --- | --- | --- | --- |
| Clc1ccc(CCC2(Cn3ccnc3)OCCO2)cc1 | – | 4.3 µM | – | > 23.2 | – |
| Nc1ccc(SC[C@@H]2CO[C@](CCc3ccc(Cl)cc3)(Cn3ccnc3)O2)cc1 [AZALANSTAT] | 24.5 µM | 5.3 µM | – | 4.6 | – |
